{
  "source": "ChEMBL document CHEMBL1649446",
  "about": "“Comparative antipneumococcal activities of sulopenem and other drugs” (2009)",
  "assay_type_in_all_cases": "functional",
  "key": {"Streptococcus pneumoniae [1]": {"system": "Streptococcus pneumoniae", "experiment": "Antimicrobial activity against Streptococcus pneumoniae 3 by time-kill analysis", "in_short": "(§1)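 Time-kill in cation-adjusted Mueller-Hinton broth with 5% lysed horse blood; inocula 5 × 105 to 5 × 10^6 CFU/ml; drugs at MIC, 2× and 4× MIC; 35°C shaking water bath; viable counts at 0, 3, 6, 12, 24 h. Bactericidal = ≥3 log10 CFU/ml (99.9%) drop from original inoculum; 90%/99%/99.9% killing scored per strain.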"}, "Streptococcus pneumoniae [2]": {"system": "Streptococcus pneumoniae", "experiment": "Antimicrobial activity against Streptococcus pneumoniae 1 by time-kill analysis", "in_short": "as §1, with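 “12 and” for “12,”, “if” for “=”, “reduction” for “drop”, “90% and 99%” for “90%/99%/99.9%”, “also scored.” for “scored per strain.”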"}, "Streptococcus pneumoniae [3]": {"system": "Streptococcus pneumoniae", "experiment": "Antimicrobial activity against Streptococcus pneumoniae 11 by time-kill analysis", "in_short": "as §1"}, "Streptococcus pneumoniae [4]": {"system": "Streptococcus pneumoniae", "experiment": "Antimicrobial activity against Streptococcus pneumoniae 7 by time-kill analysis in presence of beta-lactamase inhibitor clavulanic acid"}, "Streptococcus pneumoniae [5]": {"system": "Streptococcus pneumoniae", "experiment": "Antimicrobial activity against Streptococcus pneumoniae 7 by time-kill analysis", "in_short": "as §1"}, "Streptococcus pneumoniae [6]": {"system": "Streptococcus pneumoniae", "experiment": "Antimicrobial activity against Streptococcus pneumoniae 9 by time-kill analysis", "in_short": "as §1, with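 “12 and” for “12,”, “if” for “=”, “reduction” for “drop”, “90% and 99%” for “90%/99%/99.9%”, “also scored.” for “scored per strain.”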"}, "Streptococcus pneumoniae [7]": {"system": "Streptococcus pneumoniae", "experiment": "Antimicrobial activity against Streptococcus pneumoniae 2 by time-kill analysis", "in_short": "as §1"}, "Streptococcus pneumoniae [8]": {"system": "Streptococcus pneumoniae", "experiment": "Antimicrobial activity against Streptococcus pneumoniae isolate 1146 by agar dilution method", "in_short": "(§2)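 Agar dilution MIC on Mueller-Hinton agar with 5% sheep blood, inocula 10^4 CFU/spot; amoxicillin-clavulanate combined 1:2; S. pneumoniae ATCC 49619 quality control each run.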"}, "Streptococcus pneumoniae [9]": {"system": "Streptococcus pneumoniae", "experiment": "Antimicrobial activity against penicillin-intermediate Streptococcus pneumoniae by agar dilution method in presence of beta-lactamase inhibitor clavulanic acid", "in_short": "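Agar dilution MIC on Mueller-Hinton agar with 5% sheep blood at 10^4 CFU/spot. Clavulanate combined with amoxicillin 1:2. Control S. pneumoniae ATCC 49619 included in each run. Penicillin categories: intermediate 0.125–1.0 μg/ml, resistant 2.0–16.0 μg/ml. MIC50/MIC90 taken across strain sets, including 45 drug-resistant serotype 19A isolates.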"}, "Streptococcus pneumoniae [10]": {"system": "Streptococcus pneumoniae", "experiment": "Antimicrobial activity against Streptococcus pneumoniae isolate 3260 by agar dilution method"}, "Streptococcus pneumoniae [11]": {"system": "Streptococcus pneumoniae", "experiment": "Antimicrobial activity against Streptococcus pneumoniae isolate 3481 by agar dilution method", "in_short": "as §2"}, "Streptococcus pneumoniae [12]": {"system": "Streptococcus pneumoniae", "experiment": "Antimicrobial activity against Streptococcus pneumoniae isolate 1384 by agar dilution method", "in_short": "as §2"}, "Streptococcus pneumoniae [13]": {"system": "Streptococcus pneumoniae", "experiment": "Antimicrobial activity against Streptococcus pneumoniae isolate 2686 by agar dilution method", "in_short": "as §2"}, "Streptococcus pneumoniae [14]": {"system": "Streptococcus pneumoniae", "experiment": "Antimicrobial activity against Streptococcus pneumoniae isolate 37 by agar dilution method", "in_short": "as §2"}, "Streptococcus pneumoniae [15]": {"system": "Streptococcus pneumoniae", "experiment": "Antimicrobial activity against Streptococcus pneumoniae isolate 3263 by agar dilution method"}, "Streptococcus pneumoniae [16]": {"system": "Streptococcus pneumoniae", "experiment": "Antimicrobial activity against Streptococcus pneumoniae isolate 33 by agar dilution method", "in_short": "as §2"}, "Streptococcus pneumoniae [17]": {"system": "Streptococcus pneumoniae", "experiment": "Antimicrobial activity against Streptococcus pneumoniae 3 by time-kill analysis in presence of beta-lactamase inhibitor clavulanic acid"}, "Streptococcus pneumoniae [18]": {"system": "Streptococcus pneumoniae", "experiment": "Antimicrobial activity against Streptococcus pneumoniae 12 by time-kill analysis in presence of beta-lactamase inhibitor clavulanic acid"}, "Streptococcus pneumoniae [19]": {"system": "Streptococcus pneumoniae", "experiment": "Antimicrobial activity against Streptococcus pneumoniae isolate 24 by agar dilution method"}, "Streptococcus pneumoniae [20]": {"system": "Streptococcus pneumoniae", "experiment": "Antimicrobial activity against Streptococcus pneumoniae isolate 3282 by agar dilution method"}, "Streptococcus pneumoniae [21]": {"system": "Streptococcus pneumoniae", "experiment": "Antimicrobial activity against Streptococcus pneumoniae 6 by time-kill analysis", "in_short": "as §1"}, "Streptococcus pneumoniae [22]": {"system": "Streptococcus pneumoniae", "experiment": "Antimicrobial activity against Streptococcus pneumoniae 8 by time-kill analysis", "in_short": "as §1"}, "Streptococcus pneumoniae [23]": {"system": "Streptococcus pneumoniae", "experiment": "Antimicrobial activity against Streptococcus pneumoniae isolate 4747 by agar dilution method", "in_short": "as §2"}, "Streptococcus pneumoniae [24]": {"system": "Streptococcus pneumoniae", "experiment": "Antimicrobial activity against Streptococcus pneumoniae 12 by time-kill analysis", "in_short": "as §1"}, "Streptococcus pneumoniae [25]": {"system": "Streptococcus pneumoniae", "experiment": "Antimicrobial activity against Streptococcus pneumoniae isolate 1564 by agar dilution method"}, "Streptococcus pneumoniae [26]": {"system": "Streptococcus pneumoniae", "experiment": "Antimicrobial activity against Streptococcus pneumoniae 9 by time-kill analysis in presence of beta-lactamase inhibitor clavulanic acid"}, "Streptococcus pneumoniae [27]": {"system": "Streptococcus pneumoniae", "experiment": "Antimicrobial activity against Streptococcus pneumoniae isolate 3275 by agar dilution method", "in_short": "as §2"}, "Streptococcus pneumoniae [28]": {"system": "Streptococcus pneumoniae", "experiment": "Antimicrobial activity against Streptococcus pneumoniae isolate 3458 by agar dilution method"}, "Streptococcus pneumoniae [29]": {"system": "Streptococcus pneumoniae", "experiment": "Antimicrobial activity against Streptococcus pneumoniae isolate 3346 by agar dilution method"}, "Streptococcus pneumoniae [30]": {"system": "Streptococcus pneumoniae", "experiment": "Antimicrobial activity against Streptococcus pneumoniae isolate 1397 by agar dilution method", "in_short": "as §2"}, "Streptococcus pneumoniae [31]": {"system": "Streptococcus pneumoniae", "experiment": "Antimicrobial activity against penicillin-susceptible Streptococcus pneumoniae by agar dilution method"}, "Streptococcus pneumoniae [32]": {"system": "Streptococcus pneumoniae", "experiment": "Antimicrobial activity against Streptococcus pneumoniae isolate 1394 by agar dilution method"}, "Streptococcus pneumoniae [33]": {"system": "Streptococcus pneumoniae", "experiment": "Antimicrobial activity against Streptococcus pneumoniae 6 by time-kill analysis in presence of beta-lactamase inhibitor clavulanic acid"}, "Streptococcus pneumoniae [34]": {"system": "Streptococcus pneumoniae", "experiment": "Antimicrobial activity against Streptococcus pneumoniae isolate 1055 by agar dilution method"}},
  "data": [
    {"smiles": "CC1(C)S[C@@H]2[C@H](NC(=O)[C@H](N)c3ccc(O)cc3)C(=O)N2[C@H]1C(=O)O", "note": "[AMOXICILLIN]", "values": [
      {"measurement": "MIC", "setting": "Streptococcus pneumoniae [1]", "result": 0.5, "unit": "µg/mL"},
      {"measurement": "MIC", "setting": "Streptococcus pneumoniae [2]", "result": 0.03, "unit": "µg/mL"},
      {"measurement": "MIC", "setting": "Streptococcus pneumoniae [3]", "result": 2, "unit": "µg/mL"},
      {"measurement": "MIC", "setting": "Streptococcus pneumoniae [4]", "result": 2, "unit": "µg/mL"},
      {"measurement": "MIC", "setting": "Streptococcus pneumoniae [5]", "result": 2, "unit": "µg/mL"},
      {"measurement": "MIC", "setting": "Streptococcus pneumoniae [6]", "result": 0.25, "unit": "µg/mL"},
      {"measurement": "MIC", "setting": "Streptococcus pneumoniae [7]", "result": 0.03, "unit": "µg/mL"},
      {"measurement": "MIC", "setting": "Streptococcus pneumoniae [8]", "result": 4, "unit": "µg/mL"},
      {"measurement": "MIC50", "setting": "Streptococcus pneumoniae [9]", "result": 0.25, "unit": "µg/mL"},
      {"measurement": "MIC90", "setting": "Streptococcus pneumoniae [9]", "result": 1, "unit": "µg/mL"},
      {"measurement": "MIC", "setting": "Streptococcus pneumoniae [10]", "result": 8, "unit": "µg/mL"},
      {"measurement": "MIC", "setting": "Streptococcus pneumoniae [11]", "result": 8, "unit": "µg/mL"},
      {"measurement": "MIC", "setting": "Streptococcus pneumoniae [12]", "result": 4, "unit": "µg/mL"},
      {"measurement": "MIC", "setting": "Streptococcus pneumoniae [13]", "result": 8, "unit": "µg/mL"},
      {"measurement": "MIC", "setting": "Streptococcus pneumoniae [14]", "result": 2, "unit": "µg/mL"},
      {"measurement": "MIC", "setting": "Streptococcus pneumoniae [15]", "result": 2, "unit": "µg/mL"},
      {"measurement": "MIC", "setting": "Streptococcus pneumoniae [16]", "result": 2, "unit": "µg/mL"},
      {"measurement": "MIC", "setting": "Streptococcus pneumoniae [17]", "result": 0.5, "unit": "µg/mL"},
      {"measurement": "MIC", "setting": "Streptococcus pneumoniae [18]", "result": 1, "unit": "µg/mL"},
      {"measurement": "MIC", "setting": "Streptococcus pneumoniae [19]", "result": 2, "unit": "µg/mL"},
      {"measurement": "MIC", "setting": "Streptococcus pneumoniae [20]", "result": 4, "unit": "µg/mL"},
      {"measurement": "MIC", "setting": "Streptococcus pneumoniae [21]", "result": 0.25, "unit": "µg/mL"},
      {"measurement": "MIC", "setting": "Streptococcus pneumoniae [22]", "result": 2, "unit": "µg/mL"},
      {"measurement": "MIC", "setting": "Streptococcus pneumoniae [23]", "result": 8, "unit": "µg/mL"},
      {"measurement": "MIC", "setting": "Streptococcus pneumoniae [24]", "result": 1, "unit": "µg/mL"},
      {"measurement": "MIC", "setting": "Streptococcus pneumoniae [25]", "result": 4, "unit": "µg/mL"},
      {"measurement": "MIC", "setting": "Streptococcus pneumoniae [26]", "result": 0.25, "unit": "µg/mL"},
      {"measurement": "MIC", "setting": "Streptococcus pneumoniae [27]", "result": 1, "unit": "µg/mL"},
      {"measurement": "MIC", "setting": "Streptococcus pneumoniae [28]", "result": 8, "unit": "µg/mL"},
      {"measurement": "MIC", "setting": "Streptococcus pneumoniae [29]", "result": 8, "unit": "µg/mL"},
      {"measurement": "MIC", "setting": "Streptococcus pneumoniae [30]", "result": 4, "unit": "µg/mL"},
      {"measurement": "MIC50", "setting": "Streptococcus pneumoniae [31]", "result": 0.03, "unit": "µg/mL"},
      {"measurement": "MIC90", "setting": "Streptococcus pneumoniae [31]", "result": 0.03, "unit": "µg/mL"},
      {"measurement": "MIC", "setting": "Streptococcus pneumoniae [32]", "result": 8, "unit": "µg/mL"},
      {"measurement": "MIC", "setting": "Streptococcus pneumoniae [33]", "result": 0.25, "unit": "µg/mL"},
      {"measurement": "MIC", "setting": "Streptococcus pneumoniae [34]", "result": 4, "unit": "µg/mL"}
    ]}
  ]
}
